From ChEMBL document CHEMBL4261585, “Synthesis of 1,2,3-triazole linked 4(3H)-Quinazolinones as potent antibacterial agents against multidrug-resistant Staphylococcus aureus” (Eur J Med Chem, 2018)
Converted amounts (≈) assume the structure as drawn.

Experiments:
Staphylococcus aureus [1] = experiment: Antibacterial activity against vancomycin-resistant Staphylococcus aureus VRS12 by CLSI method; assay type: functional
In short: (§1)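 Broth microdilution to CLSI. A single colony from Mueller-Hinton agar is grown overnight in cation-supplemented MHB at 37 °C with shaking, 18–24 h. Levofloxacin is the reference. MIC is the lowest concentration with no visible growth, from three independent runs in duplicate.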

Staphylococcus aureus [2] = experiment: Antibacterial activity against methicillin-resistant Staphylococcus aureus NR10186 by CLSI method; assay type: functional; in short: as §1
Acinetobacter baumannii [3] = experiment: Antibacterial activity against Acinetobacter baumannii BAA-1605 after 16 to 18 hrs in presence of PMBN by CLSI method; assay type: functional
In short: (§2)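 MIC per CLSI broth microdilution with compound combined with a sub-lethal level of polymyxin B nonapeptide. Inoculum is ~10⁶ CFU/mL in cation-supplemented Mueller-Hinton broth. Incubation is 37 °C for 16–18 h. MIC is read as the absence of visible growth. Three independent runs, each in duplicate.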

[4] = test system: Mycobacteroides abscessus; experiment: Antimycobacterial activity against Mycobacterium abscessus by pesto blue-dye based broth microdilution assay; assay type: functional
Staphylococcus aureus [5] = experiment: Antibacterial activity against methicillin-sensitive Staphylococcus aureus ATCC 29213 by CLSI method; assay type: functional; in short: as §1
Escherichia coli [6] = experiment: Antibacterial activity against Escherichia coli ATCC 25922 after 16 to 18 hrs by CLSI method; assay type: functional
In short: (§3)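 Broth microdilution MIC per CLSI. A single colony from Mueller-Hinton agar is grown overnight in cation-supplemented Mueller-Hinton broth (37 °C, shaking, 18–24 h). Incubation is 37 °C for 16–18 h. MIC is the lowest concentration with no visible growth. Three independent runs, each in duplicate.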

Staphylococcus aureus [7] = experiment: Antibacterial activity against vancomycin-resistant Staphylococcus aureus VRS1 by CLSI method; assay type: functional; in short: as §1
Staphylococcus aureus [8] = experiment: Antibacterial activity against Staphylococcus aureus ATCC 29213 after 16 to 18 hrs by CLSI method; assay type: functional; in short: as §3
Staphylococcus aureus [9] = experiment: Antibacterial activity against methicillin-resistant Staphylococcus aureus NR119 by CLSI method; assay type: functional; in short: as §1
Staphylococcus aureus [10] = experiment: Antibacterial activity against vancomycin-resistant Staphylococcus aureus VRS4 by CLSI method; assay type: functional; in short: as §1
Acinetobacter baumannii [11] = experiment: Antibacterial activity against Acinetobacter baumannii BAA-1605 after 16 to 18 hrs by CLSI method; assay type: functional; in short: as §3
[12] = Cytotoxicity against African green monkey Vero cells after 72 hrs by MTT assay; assay type: cell-based; settings: chlorocebus sabaeus
In short: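 Vero cells are seeded at ~10³ per well and held 24 h at 37 °C, 5% CO₂. Compound at 100–5 mg/L is then added for 72 h. MTT is added at […], and formazan is dissolved in DMSO and read at 540 nm. CC50 is the lowest concentration giving 50% loss of viability. Doxorubicin is the positive control. Triplicate experiments.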

Staphylococcus aureus [13] = experiment: Antibacterial activity against methicillin-resistant Staphylococcus aureus NR10191 by CLSI method; assay type: functional; in short: as §1
Staphylococcus aureus [14] = experiment: Antibacterial activity against methicillin-resistant Staphylococcus aureus NR10193 by CLSI method; assay type: functional; in short: as §1
Mycobacteroides chelonae = experiment: Antimycobacterial activity against Mycobacterium chelonae by pesto blue-dye based broth microdilution assay; assay type: functional
[15] = Selectivity index, ratio of CC50 for African green monkey Vero cells to MIC for Staphylococcus aureus ATCC 29213; assay type: toxicity; settings: read-out: Selectivity Index
In short: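 Selectivity index is calculated as the Vero CC50 divided by the MIC against S. aureus ATCC 29213. CC50 comes from a 72 h MTT assay at 100–5 mg/L. MIC comes from CLSI broth microdilution at ~10⁶ CFU/mL, 37 °C, 16–18 h.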

Staphylococcus aureus [16] = experiment: Antibacterial activity against methicillin-resistant Staphylococcus aureus NR10129 by CLSI method; assay type: functional; in short: as §1
Escherichia coli [17] = experiment: Antibacterial activity against Escherichia coli ATCC 25922 after 16 to 18 hrs in presence of PMBN by CLSI method; assay type: functional; in short: as §2
Staphylococcus aureus [18] = experiment: Antibacterial activity against methicillin-resistant Staphylococcus aureus NR10192 by CLSI method; assay type: functional; in short: as §1
Staphylococcus aureus [19] = experiment: Antibacterial activity against methicillin-resistant Staphylococcus aureus NR10198 by CLSI method; assay type: functional; in short: as §1
[20] = test system: Mycobacterium tuberculosis; experiment: Antimycobacterial activity against Mycobacterium tuberculosis H37Rv ATCC 27294 after 7 days by pesto blue-dye based broth microdilution assay; assay type: functional; settings: H37Rv ATCC 27294, 168 h
In short: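 Broth microdilution in Middlebrook 7H9 with 10% ADC-Tween-80 (0.2% glycerol, 0.05% Tween-80). Compound is added from 10 mg/mL DMSO stocks as two-fold dilutions, 64–0.5 mg/L. Plates are incubated 7 days at 37 °C and read with PrestoBlue resazurin dye. MIC is the lowest concentration inhibiting visible growth, three replicates in duplicate.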

[21] = test system: Mycolicibacterium fortuitum; experiment: Antimycobacterial activity against Mycobacterium fortuitum by pesto blue-dye based broth microdilution assay; assay type: functional
Staphylococcus aureus [22] = experiment: Antibacterial activity against methicillin-resistant Staphylococcus aureus NR10194 by CLSI method; assay type: functional; in short: as §1
Klebsiella pneumoniae = experiment: Antibacterial activity against Klebsiella pneumoniae ATCC BAA-1705 after 16 to 18 hrs by CLSI method; assay type: functional; in short: as §3
Pseudomonas aeruginosa = experiment: Antibacterial activity against Pseudomonas aeruginosa ATCC 27853 after 16 to 18 hrs by CLSI method; assay type: functional; in short: as §3

SMILES | MIC (Staphylococcus aureus [1]) [µg/mL] | MIC (Staphylococcus aureus [2]) [µg/mL] | MIC [4] [µg/mL] | MIC (Staphylococcus aureus [5]) [µg/mL] | MIC (Escherichia coli [6]) [µg/mL] | MIC (Staphylococcus aureus [7]) [µg/mL] | MIC (Staphylococcus aureus [8]) [µg/mL] | MIC (Staphylococcus aureus [9]) [µg/mL] | MIC (Staphylococcus aureus [10]) [µg/mL] | MIC (Acinetobacter baumannii [11]) [µg/mL] | CC50 at 72 h [12] [µg/mL] | MIC (Staphylococcus aureus [13]) [µg/mL] | MIC (Staphylococcus aureus [14]) [µg/mL] | MIC (Mycobacteroides chelonae) [µg/mL] | selectivity ratio [15] | MIC (Staphylococcus aureus [16]) [µg/mL] | MIC [20] [µg/mL] | MIC [21] [µg/mL] | MIC (Klebsiella pneumoniae) [µg/mL] | MIC (Pseudomonas aeruginosa) [µg/mL] | further results
N#Cc1ccc(/C=C/c2nc3ccccc3c(=O)n2-c2cccc(OCc3cn(Cc4ccccc4)nn3)c2)cc1 | 2 (≈ 3.73 µM) | 2 (≈ 3.73 µM) | > 64 | 1 (≈ 1.86 µM) | > 64 | 32 (≈ 59.6 µM) | 0.5 (≈ 0.932 µM) | 2 (≈ 3.73 µM) | 2 (≈ 3.73 µM) | > 64 | 20 (≈ 37.3 µM) | 1 (≈ 1.86 µM) | 2 (≈ 3.73 µM) | > 64 | 40 | 2 (≈ 3.73 µM) | > 64 | > 64 | > 64 | > 64 | MIC (Acinetobacter baumannii [3]): > 64 µg/mL; MIC (Escherichia coli [17]): > 64 µg/mL; MIC (Staphylococcus aureus [18]): 1 µg/mL (≈ 1.86 µM); MIC (Staphylococcus aureus [19]): 2 µg/mL (≈ 3.73 µM); MIC (Staphylococcus aureus [22]): 1 µg/mL (≈ 1.86 µM)
N#Cc1ccc(/C=C/c2nc3ccccc3c(=O)n2-c2cccc(OCc3cn(Cc4ccc([N+](=O)[O-])cc4)nn3)c2)cc1 | – | – | > 64 | – | > 64 | – | 2 (≈ 3.44 µM) | – | – | > 64 | – | – | – | > 64 | – | – | > 64 | > 64 | > 64 | > 64 | –
COc1ccc(Cn2cc(COc3cccc(-n4c(/C=C/c5ccc(C#N)cc5)nc5ccccc5c4=O)c3)nn2)cc1 | – | – | > 64 | – | > 64 | – | 0.5 (≈ 0.882 µM) | – | – | > 64 | – | – | – | > 64 | – | – | > 64 | > 64 | > 64 | > 64 | –
N#Cc1ccc(/C=C/c2nc3ccccc3c(=O)n2-c2cccc(OCc3cn(-c4cccc(Cl)c4)nn3)c2)cc1 | 2 (≈ 3.59 µM) | 0.5 (≈ 0.898 µM) | > 64 | 0.5 (≈ 0.898 µM) | > 64 | 32 (≈ 57.4 µM) | 0.5 (≈ 0.898 µM) | 0.5 (≈ 0.898 µM) | 0.5 (≈ 0.898 µM) | > 64 | 40 (≈ 71.8 µM) | 1 (≈ 1.8 µM) | 1 (≈ 1.8 µM) | > 64 | 80 | 0.5 (≈ 0.898 µM) | > 64 | > 64 | > 64 | > 64 | MIC (Acinetobacter baumannii [3]): > 64 µg/mL; MIC (Escherichia coli [17]): > 64 µg/mL; MIC (Staphylococcus aureus [18]): 0.5 µg/mL (≈ 0.898 µM); MIC (Staphylococcus aureus [19]): 0.5 µg/mL (≈ 0.898 µM); MIC (Staphylococcus aureus [22]): 0.5 µg/mL (≈ 0.898 µM)
N#Cc1ccc(/C=C/c2nc3ccccc3c(=O)n2-c2cccc(OCc3cn(Cc4cccc(Br)c4)nn3)c2)cc1 | – | – | > 64 | – | > 64 | – | 0.5 (≈ 0.812 µM) | – | – | > 64 | – | – | – | > 64 | – | – | > 64 | > 64 | > 64 | > 64 | –
Cc1cccc(-n2cc(COc3cccc(-n4c(/C=C/c5ccc(C#N)cc5)nc5ccccc5c4=O)c3)nn2)c1 | – | – | > 64 | – | > 64 | – | 0.5 (≈ 0.932 µM) | – | – | > 64 | 20 (≈ 37.3 µM) | – | – | > 64 | 40 | – | > 64 | > 64 | > 64 | > 64 | –
N#Cc1ccc(/C=C/c2nc3ccccc3c(=O)n2-c2cccc(OCc3cn(-c4ccc(Cl)cc4)nn3)c2)cc1 | – | – | > 64 | – | > 64 | – | 0.5 (≈ 0.898 µM) | – | – | > 64 | 20 (≈ 35.9 µM) | – | – | > 64 | 40 | – | > 64 | > 64 | > 64 | > 64 | –
C[C@H]1COc2c(N3CCN(C)CC3)c(F)cc3c(=O)c(C(=O)O)cn1c23.C[C@H]1COc2c(N3CCN(C)CC3)c(F)cc3c(=O)c(C(=O)O)cn1c23.O [LEVOFLOXACIN] | 32 | 8 | – | 0.5 | – | 32 | 0.125 | 16 | > 64 | – | – | 32 | 32 | – | – | 0.5 | – | – | 64 | 0.5 | MIC (Staphylococcus aureus [18]): 8 µg/mL; MIC (Staphylococcus aureus [19]): 32 µg/mL; MIC (Staphylococcus aureus [22]): 0.5 µg/mL
C[C@@H](O)[C@H]1C(=O)N2C(C(=O)O)=C(S[C@@H]3CN[C@H](C(=O)N(C)C)C3)[C@H](C)[C@H]12 [MEROPENEM] | > 64 | 16 (≈ 41.7 µM) | – | 4 (≈ 10.4 µM) | – | > 64 | – | > 64 | > 64 | – | – | > 64 | > 64 | – | – | 16 (≈ 41.7 µM) | – | – | – | – | MIC (Staphylococcus aureus [18]): 64 µg/mL (≈ 167 µM); MIC (Staphylococcus aureus [19]): > 64 µg/mL; MIC (Staphylococcus aureus [22]): 4 µg/mL (≈ 10.4 µM)
CO[C@H]1/C=C/O[C@@]2(C)Oc3c(C)c(O)c4c(O)c(c(/C=N/N5CCN(C)CC5)c(O)c4c3C2=O)NC(=O)/C(C)=C\C=C\[C@H](C)[C@H](O)[C@@H](C)[C@@H](O)[C@@H](C)[C@H](OC(C)=O)[C@@H]1C [RIFAMPIN] | – | – | – | – | 4 (≈ 4.86 µM) | – | – | – | – | 4 (≈ 4.86 µM) | – | – | – | – | – | – | – | – | – | – | MIC (Acinetobacter baumannii [3]): 0.25 µg/mL; MIC (Escherichia coli [17]): 0.125 µg/mL
CN[C@H](CC(C)C)C(=O)N[C@H]1C(=O)N[C@@H](CC(N)=O)C(=O)N[C@H]2C(=O)N[C@H]3C(=O)N[C@H](C(=O)N[C@H](C(=O)O)c4cc(O)cc(O)c4-c4cc3ccc4O)[C@H](O)c3ccc(c(Cl)c3)Oc3cc2cc(c3O[C@@H]2O[C@H](CO)[C@@H](O)[C@H](O)[C@H]2O[C@H]2C[C@](C)(N)[C@H](O)[C@H](C)O2)Oc2ccc(cc2Cl)[C@H]1O [VANCOMYCIN] | > 64 | – | – | – | – | > 64 | – | – | > 64 | – | – | – | – | – | – | – | – | – | – | – | –
